Active and inactive are the calls of the source. The rule behind the calls is not given here. Square brackets hold non-standard residues; d marks the D form. Peptide text beside a SMILES is read from it. * marks the point of attachment. X1 = CC[C@H](C)[C@@H](OC(=O)/C=C/c1ccccc1)C(=O)*; dNMeF = CN[C@H](Cc1ccccc1)C(=O)O; NMeL = CN[C@@H](CC(C)C)C(=O)O

For one series, the target named is T1, Substance-K receptor (Homo sapiens, UniProt P21452).
T1 sequence (P21452 whole entry): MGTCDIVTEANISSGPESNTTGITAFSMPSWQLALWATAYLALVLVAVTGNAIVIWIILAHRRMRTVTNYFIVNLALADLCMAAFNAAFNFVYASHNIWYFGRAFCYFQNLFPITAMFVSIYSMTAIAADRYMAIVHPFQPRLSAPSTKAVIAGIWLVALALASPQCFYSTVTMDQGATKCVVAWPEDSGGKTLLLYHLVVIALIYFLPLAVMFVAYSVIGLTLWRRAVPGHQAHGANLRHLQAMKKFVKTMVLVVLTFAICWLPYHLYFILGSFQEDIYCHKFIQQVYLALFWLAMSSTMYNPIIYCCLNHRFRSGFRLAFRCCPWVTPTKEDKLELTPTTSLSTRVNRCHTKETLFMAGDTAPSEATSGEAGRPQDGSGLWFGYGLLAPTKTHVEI
The experiment in a line: Antagonist activity at human TACR2 expressed in CHOK1 cells assessed as substance P-induced beta-arrestin recruitment pre-incubated for 30 mins before substance P stimulation for 90 or 180 mins by chemiluminescence method. It counts as functional, cell-based. Put shortly:
(§1)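 PathHunter β-arrestin complementation assay, antagonist mode. Cells co-express ProLink-tagged GPCR and enzyme-acceptor-tagged β-arrestin and are pre-incubated with sample for 30 min at 37 °C or room temperature. Dose-response: 10 points, 3-fold dilutions from 20 μM, in duplicate.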
On the technique in general: Arrestin recruitment assays detect the binding of arrestin to an activated receptor.

For another series, the target named is T2, Caspase-14 (Homo sapiens, UniProt P31944).
T2 sequence (P31944 whole entry): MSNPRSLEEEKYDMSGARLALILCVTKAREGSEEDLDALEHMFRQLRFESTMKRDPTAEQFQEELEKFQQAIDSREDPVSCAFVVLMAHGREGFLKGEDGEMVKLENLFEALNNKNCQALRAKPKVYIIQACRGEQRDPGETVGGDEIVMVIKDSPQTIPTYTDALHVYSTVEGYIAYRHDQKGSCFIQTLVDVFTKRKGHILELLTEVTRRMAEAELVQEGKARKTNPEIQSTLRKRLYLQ
The experiment in a line: Inhibition of human caspase 14 using Ac-WEHD-AMC fluorogenic peptide as substrate by fluorescence assay. Put shortly: (§2)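 Activity followed as a time course of rising fluorescence from a fluorescently labelled peptide substrate. The initial linear slope (signal/min) was used.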

In series [1] the target is T3, Atypical chemokine receptor 3 (Homo sapiens, UniProt P25106). The experiment in a line: Agonist activity at human CXCR7 expressed in CHOK1 cells assessed as induction of beta-arrestin recruitment at 10 uM by chemiluminescence method. It counts as functional, cell-based.
T3 sequence (P25106 whole entry): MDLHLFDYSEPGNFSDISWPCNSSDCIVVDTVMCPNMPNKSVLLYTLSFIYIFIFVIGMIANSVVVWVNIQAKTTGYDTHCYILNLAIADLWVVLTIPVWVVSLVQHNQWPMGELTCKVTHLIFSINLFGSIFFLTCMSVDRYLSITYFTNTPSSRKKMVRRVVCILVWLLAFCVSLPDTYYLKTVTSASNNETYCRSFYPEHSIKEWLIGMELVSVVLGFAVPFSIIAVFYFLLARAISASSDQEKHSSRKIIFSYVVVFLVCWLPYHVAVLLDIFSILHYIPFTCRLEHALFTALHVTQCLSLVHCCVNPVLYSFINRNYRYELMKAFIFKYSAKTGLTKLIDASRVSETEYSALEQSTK
For series [2], the target named is T4, Kallikrein-7 (Homo sapiens, UniProt P49862). Kind of series: Inhibition of kallikrein 7-mediated Dsg-2 shedding in human MDA-MB-468 cells at 0.01 to 10 uM incubated for 48 hrs by ELISA. It counts as cell-based.
Target sequence in this assay (P49862 30-253 limits assumed): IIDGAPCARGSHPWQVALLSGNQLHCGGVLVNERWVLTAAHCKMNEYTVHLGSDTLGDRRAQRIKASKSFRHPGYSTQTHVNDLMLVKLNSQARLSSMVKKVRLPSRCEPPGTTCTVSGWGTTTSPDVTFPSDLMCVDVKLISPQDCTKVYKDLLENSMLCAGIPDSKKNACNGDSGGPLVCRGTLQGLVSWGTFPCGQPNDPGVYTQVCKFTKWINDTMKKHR
The target of series [3] is T4, Kallikrein-7. Kind of series: Mixed type inhibition of kallikrein 7 (unknown origin) using fluorescently labeled peptide substrate by fluorescence assay based Michaelis-Menten kinetic plot analysis.
Target sequence in this assay (P49862 30-253 limits assumed): as above
Series [4] deals with MDA-MB-231. The experiment in a line: Toxicity in human MDA-MB-231 cells assessed as inhibition of proliferation after 48 hrs by MTT assay. The series is classed as cell-based. Particulars: mda-mb-231, 48 h. Put shortly:
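MDA-MB-231 cells are grown in DMEM with 10% FBS and seeded at 10,000 cells/well for 24 h. Cells are then exposed to graded compound concentrations or DMSO for 48 h. Viability is measured by MTT.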
(In general: Tetrazolium dyes change colour on reduction, which living cells bring about.)

Series [5] deals with MDA-MB-231. The experiment in a line: Antiproliferative activity against siCCR10 knockdown human MDA-MB-231 cells after 48 hrs by MTT assay. It counts as functional. Put shortly: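 MDA-MB-231 cells are incubated with 50 nM CCR10 siRNA, which gives 60% knockdown confirmed by RT-qPCR. Proliferation is compared with negative-control siRNA, mean ± SD, n = 3.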
Series [6] has as its target T5, C-C chemokine receptor type 10 (Homo sapiens) (UniProt P46092).
T5 sequence (whole entry): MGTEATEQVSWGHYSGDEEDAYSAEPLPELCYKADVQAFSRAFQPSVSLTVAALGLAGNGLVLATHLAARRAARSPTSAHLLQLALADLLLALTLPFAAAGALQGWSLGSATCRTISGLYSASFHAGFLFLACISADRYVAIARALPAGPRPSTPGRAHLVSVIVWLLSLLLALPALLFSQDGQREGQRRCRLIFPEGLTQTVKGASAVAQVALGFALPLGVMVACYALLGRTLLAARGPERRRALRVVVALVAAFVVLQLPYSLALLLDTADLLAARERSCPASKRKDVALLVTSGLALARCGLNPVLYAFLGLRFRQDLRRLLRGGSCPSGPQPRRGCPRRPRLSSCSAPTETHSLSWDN
The experiment in a line: Antagonist activity at CCR10 in human MDA-MB-231 cells assessed as inhibition of CCL27-induced proliferation up to 10 uM preincubated for 2 hrs followed by CCL27 addition measured after 48 hrs by MTT assay. It counts as functional, cell-based. Put shortly:
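MDA-MB-231 cells are seeded at 10,000/well in serum-free DMEM for 24 h, then pretreated with compound for 2 h. CCL27 is added at 1 μg/mL final for 48 h. Viability is measured by MTT and compared with solvent control, mean ± SD, n = 3.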

Another series addresses T6, Chymase (Homo sapiens, UniProt P23946).
T6 sequence (P23946 whole entry): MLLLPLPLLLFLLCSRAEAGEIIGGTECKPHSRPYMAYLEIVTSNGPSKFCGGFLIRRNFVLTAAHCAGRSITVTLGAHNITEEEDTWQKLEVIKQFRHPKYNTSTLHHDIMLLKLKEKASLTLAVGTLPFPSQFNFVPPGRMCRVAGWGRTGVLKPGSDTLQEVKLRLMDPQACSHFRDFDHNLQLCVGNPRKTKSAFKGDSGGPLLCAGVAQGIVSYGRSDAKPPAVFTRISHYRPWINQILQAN
The experiment in a line: Inhibition of chymase (unknown origin) by fluorescence assay. Put shortly: as §2

For series [7], the target named is Somatostatin receptor type 3 (Homo sapiens, UniProt P32745). Kind of series: Antagonist activity at human SSTR3 expressed in HEK293 cells assessed as [Tyr1]-somatostatin 14-induced beta-arrestin recruitment pre-incubated for 30 mins before [Tyr1]-somatostatin 14 stimulation for 90 or 180 mins by chemiluminescence method. It counts as functional, cell-based. The essentials: as §1
Somatostatin receptor type 3, sequence (P32745 whole entry): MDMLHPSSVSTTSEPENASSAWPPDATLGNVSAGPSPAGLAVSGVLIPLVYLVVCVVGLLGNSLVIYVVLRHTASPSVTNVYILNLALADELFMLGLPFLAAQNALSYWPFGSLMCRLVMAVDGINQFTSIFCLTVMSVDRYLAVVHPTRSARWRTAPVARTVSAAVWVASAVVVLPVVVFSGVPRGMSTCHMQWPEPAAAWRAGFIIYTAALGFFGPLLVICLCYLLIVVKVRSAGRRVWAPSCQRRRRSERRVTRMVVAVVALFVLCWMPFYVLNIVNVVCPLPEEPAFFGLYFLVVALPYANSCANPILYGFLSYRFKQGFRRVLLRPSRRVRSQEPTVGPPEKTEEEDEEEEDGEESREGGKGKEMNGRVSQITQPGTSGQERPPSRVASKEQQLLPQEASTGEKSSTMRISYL

Series [8] concerns the target T4, Kallikrein-7. Kind of series: Inhibition of kallikrein 7 (unknown origin) by fluorescence assay. The essentials:
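Protease panel screen: 10-dose titrations, 3-fold serial dilution from 100 μM, singlet. Protease activity is followed as the time-course rise in fluorescence from a labeled peptide substrate, and the initial linear slope (signal/min) is analysed.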
Target sequence in this assay (P49862 whole entry): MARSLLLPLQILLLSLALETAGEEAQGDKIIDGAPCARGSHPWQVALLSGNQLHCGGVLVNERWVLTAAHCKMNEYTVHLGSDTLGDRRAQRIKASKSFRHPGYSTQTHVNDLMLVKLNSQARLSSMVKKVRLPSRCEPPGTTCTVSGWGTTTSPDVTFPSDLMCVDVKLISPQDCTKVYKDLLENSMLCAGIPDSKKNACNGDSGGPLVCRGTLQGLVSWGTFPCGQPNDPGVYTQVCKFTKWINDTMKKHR

Series [9] has as its target T3, Atypical chemokine receptor 3. Kind of series: Agonist activity at human CXCR7 expressed in CHOK1 cells assessed as induction of beta-arrestin recruitment by chemiluminescence method. The series is classed as functional, cell-based. Put shortly: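 PathHunter β-arrestin enzyme-fragment complementation assay in cells stably co-expressing ProLink-tagged GPCR and enzyme-acceptor-tagged β-arrestin. Sample is added to cells and incubated 90 or 180 min at 37 °C or room temperature, with 1% final vehicle. Detection reagent is added for 1 h at room temperature and chemiluminescence is read. % activity is taken relative to vehicle and maximal control ligand. Dose-response: 10 points, 3-fold dilutions from 20 μM, in duplicate.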

Series [10] deals with MDA-MB-231. Kind of series: Antimigratory activity against human MDA-MB-231 cells at 10 uM after 48 hrs by transwell migration assay relative to control. It counts as functional.

A word on the IC50: it is the concentration that gives 50% inhibition. As a reminder, the inhibition is the percentage by which the read-out fell short of the control. By EC50 is commonly meant the concentration that produces a half-maximal response. Regarding `CC[C@H](C)[C@@H](OC(=O)/C=C/c1ccccc1)C(=O)N1CCC[C@H]1C(=O)NCC(=O)N(C)[C@@H](CC(C)C)C(=O)N[C@@H](C)C(=O)N(C)[C@H](Cc1ccccc1)C(=O)N1CCC[C@H]1C(=O)OC` (X1-PG[NMeL]A[dNMeF]P-OMe), the IC50 at Substance-K receptor was 1.79 µM; against Caspase-14, 10.1 µM; on Chymase, 23.2 µM; in [7], 3.12 µM; on Kallikrein-7 [8] it was 18.9 µM. For the same molecule, the Activity in series [1] was 86%; with MDA-MB-231 [4] it was “Non-Toxic”; in the series on MDA-MB-231 [5], 10%; in the series on MDA-MB-231 [10], 60%. Further, the inhibition entry on Kallikrein-7 [2] is “inactive”. For the same molecule, on Kallikrein-7 [3], the inhibition result was “Active”. The inhibition in [6] was 10%. Moreover, the EC50 in [9] was 3.97 µM.

The record behind these values is ChEMBL document CHEMBL4138319, “Discovery, Synthesis, Pharmacological Profiling, and Biological Characterization of Brintonamides A-E, Novel Dual Protease and GPCR Modulators from a Marine Cyanobacterium” (J Med Chem, 2018).
